Results from different studies.

SMILES	tested on	test	conditions	endpoint	value
COc1cc(C=Nc2ccc(C)cc2Cl)ccc1O	Escherichia coli	microbial growth, disc diffusion	2000 µg/mL, 24 h	inhibition zone	14.8 mm
Cc1c(C(=O)O)ccc2c3n(nc12)[C@@H]1[C@H](C3)N(CC2CC2)[C@@]2(C(=O)Nc3cc(Cl)ccc32)[C@H]1c1cccc(Cl)c1F	human Fibroblast	cell growth or viability, ATP luminescence	72 h	GI50	5 nM
CC(O)CSc1nnc(-c2ccccc2)n1-c1ccccc1 (stereo not shown)	Staphylococcus aureus	microbial growth, disc diffusion	25 µg/disc	inhibition zone	10 mm
CC(C)c1ccccc1[C@@H]1CCCN1C1CC2(CCN(c3ccc(C(=O)NS(=O)(=O)c4ccc(NC[C@H]5CC[C@](C)(O)CC5)c([N+](=O)[O-])c4)c(Oc4cnc5[nH]ccc5c4)c3)CC2)C1	MV4-11	cell growth or viability, ATP luminescence	48 h	IC50	1.2 nM
COc1cc2ncnc(N(C)c3ccc4c(c3)/C(=C/c3cccc(Cl)c3)C(=O)N4C)c2cc1OC	BEAS-2B	cell growth or viability, MTT	–	IC50	10100 nM
C=CC(=O)NC1CCN(c2ncc3ncnc(Nc4ccc(Oc5ccc6c(c5)ncn6C)c(C)c4)c3n2)CC1	IM95	cell growth or viability	–	EC50	54.1 nM
CC(O)CSc1nnc(-c2cc3ccccc3o2)n1-c1ccccc1 (stereo not shown)	Escherichia coli	microbial growth, disc diffusion	25 µg/disc	inhibition zone	10.3 mm
CN(C)[C@@H]1C(O)=C(C(N)=O)C(=O)[C@@]2(O)C(O)=C3C(=O)c4c(O)cccc4[C@@](C)(O)[C@H]3C[C@@H]12	Escherichia coli	microbial growth, disc diffusion	100 µg/mL, 24 h	inhibition zone	0 mm
Cc1nc(Nc2ccc3c(c2)/C(=C/c2ccccc2C)C(=O)N3C)c2ccccc2n1	BEAS-2B	cell growth or viability, MTT	–	IC50	15400 nM
CC1(C)CCC(CN2CCN(c3ccc(C(=O)NS(=O)(=O)c4ccc(NCC5CCOCC5)c([N+](=O)[O-])c4)c(Oc4cnc5[nH]ccc5c4)c3)CC2)=C(c2ccc(Cl)cc2)C1	KMS-12-PE	cell growth or viability, ATP luminescence	48 h	IC50	13 nM
